# Measurements pooled from the literature.
# Compare with care: the assays were run in different laboratories.
# Target: Phosphatidylinositol 4-phosphate 5-kinase type-1 gamma (PIP5K1C, Homo sapiens, UniProt O60331)
Compound,assay,setting,remaining binding [%]
CCN1CCN(Cc2ccc(C(=O)Nc3ccc(C)c(Oc4ccc5c(c4)CC(=O)N5)c3)cc2C(F)(F)F)CC1,"binding, competition with immobilised ligand",1 µM,92
O=C(N[C@H]1CCCCC/C=C\C2C[C@@]2(C(=O)O)NC(=O)[C@@H]2C[C@@H](Oc3ccncc3)CN2C1=O)OC1CCCC1 (stereo partly shown),"binding, competition with immobilised ligand",1 µM,100
COc1ccnn2ncc(-c3ccnc(N(C)C)n3)c12,binding,1 µM,97
c1cncc(-c2cccc(Nc3nccc(NC4CCCCC4)n3)c2)c1,"binding, competition with immobilised ligand",10 µM,0
O=C(c1ccc(Nc2nccc(-c3cc4ccccc4s3)n2)cc1)N1CCC(N2CCCC2)CC1,"binding, competition with immobilised ligand",1 µM,13
C[C@H]1CCN(c2nccc(-c3cnn4ncccc34)n2)C1,binding,1 µM,95
COc1cnc(Nc2cccc(S(N)(=O)=O)c2)nc1N1CCN(c2ccccc2)C(=O)C1,"binding, competition with immobilised ligand",1 µM,95
C[C@@H]1CN(c2cc(-c3n[nH]c4ccc(OC5(C)CC5)cc34)ncn2)C[C@H](C)O1,"cell-free assay, competition with immobilised ligand",0.1 µM,92
N[C@H]1CCN(c2nccc(-c3cnn4ncccc34)n2)C1,binding,1 µM,63
COc1cccc(CNC(=O)c2nc3scc(COCc4ccc(C(=O)O)cc4)c3c(=O)[nH]2)c1,"cell-free assay, competition with immobilised ligand",1 µM,63.7
CN(CCCC(F)(F)F)c1nccc(-c2cnn3ncccc23)n1,binding,1 µM,77
Cc1nc(C2CCN(C(=O)c3ccc(OC(F)(F)F)cc3N)CC2)c2ncc(N3CCN(C)CC3)cc2n1,"cell-free assay, competition with immobilised ligand",1 µM,94
CC1CCCN1c1nccc(-c2cnn3ncccc23)n1 (stereo not shown),binding,1 µM,74
CNC(=O)[C@@H]1CC[C@@H](n2c(-c3ccc4cnccc4c3)nc3ccc(C(=O)NCc4cccc(C(N)=O)c4)cc32)C1,"binding, competition with immobilised ligand",1 µM,80
COc1ncc2cc3ccccc3nc2c1C#N,"cell-free assay, competition with immobilised ligand",5 µM,89
O=C(NCC1CCOCC1)c1n[nH]cc1NC(=O)c1c(F)cccc1F,"binding, competition with immobilised ligand",1 µM,55
CN(C)c1nccc(-c2cnc3ncccn23)n1,binding,1 µM,100
CCOCCn1cc(C(=O)Nc2ccc(-n3nc(-c4cccnc4)cc3C(F)(F)F)cn2)ccc1=O,"cell-free assay, competition with immobilised ligand",1 µM,100
O=C(NCCCN1CCOCC1)c1ccc(Nc2ncc(Cl)c(-c3ccc(Cl)s3)n2)cc1,"binding, competition with immobilised ligand",1 µM,59
